Measured values published in PubChem BioAssay.
The source made the active and inactive calls.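 The calls were made as follows, unless noted: active = viability at or under a set limit in both replicates, limit being median viability minus 3 SD (cut at about 48% in these data, passing the limit was not always enough); inconclusive = at or under the limit in just one replicate; inactive = at or above the limit in both replicates.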 Square brackets hold non-standard residues; d marks the D form. Peptide text beside a SMILES is read from it. * marks the point of attachment. ξ: configuration not given here. Cbz = O=C(OCc1ccccc1)*; ξK = NCCCCC(N)C(=O)O

Key:
[1] = Her2 expression decrease, cell viability multiplex – SKBR3 breast tumor cells, AlphaScreen, ATP viability, primary screen (AID 461;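 active = Her2 level under about 52% in both replicate screens, with viability over 70% of control, limit read from the data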;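 as to Her2 level: lower value means less Her2 protein in the cells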;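 as to viability: percent of carrier control wells set as 100% viability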); details: SKBR3 Her2 protein level, 18-24 h, measured here: SKBR3 viability, ATP luminescence, at 10 µM
[2] = molecular target: Receptor tyrosine-protein kinase erbB-2 (Homo sapiens) (UniProt P04626); test: as above; details: 18-24 h, at 10 µM, stronger effect = lower value
Receptor tyrosine-protein kinase erbB-2 (Homo sapiens), sequence (P04626 whole entry, looked up): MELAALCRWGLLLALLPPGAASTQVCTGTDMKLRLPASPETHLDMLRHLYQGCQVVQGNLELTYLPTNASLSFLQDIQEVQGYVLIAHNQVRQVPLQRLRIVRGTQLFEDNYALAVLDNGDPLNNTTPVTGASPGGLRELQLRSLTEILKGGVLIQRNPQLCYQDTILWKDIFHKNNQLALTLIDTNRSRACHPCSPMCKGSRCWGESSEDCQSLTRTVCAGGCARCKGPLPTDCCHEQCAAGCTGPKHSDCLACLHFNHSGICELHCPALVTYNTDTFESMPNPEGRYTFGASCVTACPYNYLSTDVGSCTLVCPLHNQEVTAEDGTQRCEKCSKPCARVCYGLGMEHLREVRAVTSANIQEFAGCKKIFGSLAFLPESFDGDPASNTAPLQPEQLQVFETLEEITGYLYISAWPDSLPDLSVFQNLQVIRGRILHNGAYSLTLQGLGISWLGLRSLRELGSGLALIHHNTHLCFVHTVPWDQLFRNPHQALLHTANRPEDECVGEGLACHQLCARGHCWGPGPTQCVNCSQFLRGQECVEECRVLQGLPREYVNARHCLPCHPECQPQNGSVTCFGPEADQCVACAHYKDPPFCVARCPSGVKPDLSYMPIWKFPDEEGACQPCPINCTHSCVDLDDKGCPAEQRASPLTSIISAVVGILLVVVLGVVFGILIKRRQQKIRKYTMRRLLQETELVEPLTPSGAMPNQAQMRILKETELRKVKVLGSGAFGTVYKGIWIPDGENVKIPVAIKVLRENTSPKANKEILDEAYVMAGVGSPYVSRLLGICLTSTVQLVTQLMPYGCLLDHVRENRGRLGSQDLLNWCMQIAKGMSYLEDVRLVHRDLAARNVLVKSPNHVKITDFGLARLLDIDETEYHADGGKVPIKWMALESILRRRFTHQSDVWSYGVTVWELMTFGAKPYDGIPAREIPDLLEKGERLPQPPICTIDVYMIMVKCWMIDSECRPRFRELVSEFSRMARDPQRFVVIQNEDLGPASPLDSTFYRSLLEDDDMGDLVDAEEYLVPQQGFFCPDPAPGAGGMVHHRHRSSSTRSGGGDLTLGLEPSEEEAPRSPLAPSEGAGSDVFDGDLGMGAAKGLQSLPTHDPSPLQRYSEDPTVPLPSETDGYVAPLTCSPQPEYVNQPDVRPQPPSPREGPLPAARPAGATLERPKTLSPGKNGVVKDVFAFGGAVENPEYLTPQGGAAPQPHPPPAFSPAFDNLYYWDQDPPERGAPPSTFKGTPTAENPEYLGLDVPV

[3] = reduced viability of SK-BR-3 breast cancer cells – cell-based, 24 h, human, pilot screen (AID 572;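 active = viability at or below 10% of carrier control in both of two separate runs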;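 also: compound exposure lasted between 18 and 24 h rather than exactly 24 h; 100% = carrier-treated control wells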); details: SK-BR-3 viability, CellTiter-Glo luminescence, at 10 µM, stronger effect = lower value
[4] = HUVEC growth inhibition – cell-based, human, primary screen (AID 575;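 active = viability at or below 30% in both replicate assays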;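 also: 100% = median of untreated cell wells with 0.1% DMSO on each plate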); details: HUVEC proliferation, CellTiter-Glo luminescence, 72 h; at 10 µM; stronger effect = lower value
Summary of the method: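 System – primary HUVEC, no more than 12 passages · Medium – Low-serum (2% FBS) EBM, supplemented · Times – 72 h exposure, 37 °C, 5% CO2, 30 min RT equilibration · Measured by – luminescent ATP assay · Read-out – % viability relative to median vehicle-well signal on each plate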

[5] = H69AR cell proliferation blockers – human, duplicate replicates, primary screen (AID 580); details: H69AR lung tumor cells viability, ATP luminescence, 72 h; at 10 µM; stronger effect = lower value;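 also: 100% = mean luminescence of untreated wells and 0% = no signal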
[6] = MRP1 drug-resistance reversers in H69AR cells – cell-based, doxorubicin co-treatment, pilot screen (AID 601;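 active = viability loss from added drug above about 55%, and viability with drug at most 40%, in both replicates, limit read from the data, passing the limit was not always enough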); details: CellTiter-Glo, 72 h, at 10 µM; for differential viability (reversal): stronger effect = higher value
[7] = yeast transport mutant growth inhibition pilot in 384-well plates, post-Golgi transport modulator project (AID 636; in the data active = inhibition above about 31%); details: absorbance 615 nm, about 18 h, stronger effect = higher value
[8] = growth suppression of yeast trafficking mutant, preliminary HTS, modulators of trafficking downstream of Golgi apparatus project, 1536-format plate, OD 615 nm (AID 637; in the data active = inhibition above about 30%); details: yeast transport mutant growth, absorbance 615 nm, 18 h; stronger effect = higher value
[9] = H69AR cells + 2 uM doxorubicin, measured here: viability with 2 uM doxorubicin, stronger effect = lower value
[10] = H69AR cells, compound alone cytotoxicity

| SMILES | viability [1] | Her2 level [2] | viability [3] | viability [4] | viability [5] | differential viability (reversal) ([6]; H69AR cells + 2 uM doxorubicin) | viability [6, 9] | viability [6, 10] | inhibition [7] | inhibition [8] |
| --- | --- | --- | --- | --- | --- | --- | --- | --- | --- | --- |
| Cc1ccc(-c2noc(CCC(=O)NCC3CCN(Cc4cccc(C)c4)CC3)n2)cc1 | 93.5% | 82.5% (inactive) | 93.5% (inactive) | 53.9% (inactive) | 84.6% (inactive) | -11% (inactive) | 95.6% | 84.6% | -4.87% (inactive) | 1.83% (inactive) |
| NC(=O)CSc1nnc(-c2cc3ccccc3o2)n1Cc1ccccc1 | 92.5% | 81.5% (inactive) | 92.5% (inactive) | 104% (inactive) | 90.3% (inactive) | -1.59% (inactive) | 91.8% | 90.3% | -6.05% (inactive) | 0.67% (inactive) |
| CC(C)=CC(=O)Nc1ccc(Br)cc1 | 77.5% | 104% (inactive) | 77.5% (inactive) | 107% (inactive) | 98.2% (inactive) | 6.66% (inactive) | 91.5% | 98.2% | 1.45% (inactive) | -9.35% (inactive) |
| CC(=O)Oc1ccc(-c2ccc(C(=O)O)cc2)cc1 | 87% | 110% (inactive) | 87% (inactive) | 94.5% (inactive) | 107% (inactive) | 18.3% (inactive) | 88.8% | 107% | -0.64% (inactive) | -7.83% (inactive) |
| Cc1cc(NC(=O)CCCN2C(=O)c3cccnc3C2=O)no1 | 92% | 95.5% (inactive) | 92% (inactive) | 94.3% (inactive) | 107% (inactive) | 5.19% (inactive) | 102% | 107% | -2.84% (inactive) | -1.64% (inactive) |
| Cc1ccc2nc(SCC(=O)NCc3ccco3)c(C#N)cc2c1 | 90.5% | 88.5% (inactive) | 90.5% (inactive) | 82.3% (inactive) | 62.2% (inactive) | -7.5% (inactive) | 69.7% | 62.2% | -4.74% (inactive) | -3.27% (inactive) |
| COC(=O)C(CCCCNC(=O)OCc1ccccc1)NC(=O)CN (stereo not given) (H-Gly-[ξK](Cbz)-OMe) | 109% | 92.5% (inactive) | 109% (inactive) | 96.6% (inactive) | 100% (inactive) | 4.78% (inactive) | 95.5% | 100% | -2.6% (inactive) | -0.79% (inactive) |
| O=C(Cn1c(SCC(=O)N2CCCc3ccccc32)nc2ccccc21)N1CCCC1 | 94% | 96% (inactive) | 94% (inactive) | 104% (inactive) | 98.3% (inactive) | 4.66% (inactive) | 93.6% | 98.3% | -6.05% (inactive) | -2.38% (inactive) |
| Cc1cc(C)c2[nH]c(=O)c(C(c3nnnn3Cc3ccc4c(c3)OCO4)N3CCC(C)CC3)cc2c1 (stereo not given) | 90% | 106% (inactive) | 90% (inactive) | 84.4% (inactive) | 86.7% (inactive) | -6.47% (inactive) | 93.1% | 86.7% | -4.67% (inactive) | -6.83% (inactive) |
| N#CC(C(=O)c1ccco1)c1ccccn1 (stereo not given) | 106% | 81% (inactive) | 106% (inactive) | 98.1% (inactive) | 86.1% (inactive) | 4.21% (inactive) | 81.9% | 86.1% | -7.37% (inactive) | 0.67% (inactive) |
| Cc1csc(SCc2nc3sc4c(c3c(=O)[nH]2)CCC4)n1 | 116% | 122% (inactive) | 116% (inactive) | 103% (inactive) | 87.8% (inactive) | 1.88% (inactive) | 86% | 87.8% | -6.16% (inactive) | 0% (inactive) |
| CCC(Sc1ncccc1C(=O)O)C(=O)N1CCCC1 (stereo not given) | 92% | 93.5% (inactive) | 92% (inactive) | 95.5% (inactive) | 101% (inactive) | 14% (inactive) | 87.2% | 101% | 2.47% (inactive) | -5.9% (inactive) |
| Cc1cc(C)n(-c2ccc(C(=O)Oc3ccc4c(c3)OCO4)cc2)n1 | 80% | 83.5% (inactive) | 80% (inactive) | 92.3% (inactive) | 90.7% (inactive) | 2.71% (inactive) | 88% | 90.7% | -4.13% (inactive) | -1.11% (inactive) |
| CCCNc1nc2c(c(=O)n(C)c(=O)n2C)n1Cc1cccc(C)c1 | 87.5% | 85% (inactive) | 87.5% (inactive) | 83.7% (inactive) | 95.6% (inactive) | -5.19% (inactive) | 101% | 95.6% | -4.25% (inactive) | -3.97% (inactive) |
| O=C(Cn1nnc(-c2ccc(S(=O)(=O)N3CCCC3)cc2)n1)NCC1CCCO1 (stereo not given) | 86% | 99% (inactive) | 86% (inactive) | 89% (inactive) | 101% (inactive) | 2.39% (inactive) | 98.7% | 101% | -3.78% (inactive) | 2.95% (inactive) |
| COc1ccc(CCNC(=O)c2ccc(N3CCCC3=O)cc2)cc1OC | 102% | 108% (inactive) | 102% (inactive) | 103% (inactive) | 92.1% (inactive) | 12.3% (inactive) | 79.8% | 92.1% | -5.84% (inactive) | 4.92% (inactive) |
